Measurements taken from ChEMBL document CHEMBL1131493, “Inhibitors of farnesyl protein transferase. 4-Amido, 4-carbamoyl, and 4-carboxamido derivatives of 1-(8-chloro-6,11-dihydro-5H-benzo[5,6]- cyclohepta[1,2-b]pyridin-11-yl)piperazine and 1-(3-bromo-8-chloro-6,11- dihydro-5H-benzo[5,6]cyclohepta[1,2-b]pyridin-11-yl)piperazine” (J Med Chem, 1998).

How the values were obtained:
[1] = molecular target: geranylgeranyltransferase type-I (Rattus norvegicus, UniProt P53610+Q04631); experiment: Inhibition of rat Geranylgeranyl transferase (GGPT); assay type: protein-complex assay
[2] = molecular target: T1, Protein farnesyltransferase (Homo sapiens, UniProt P49354+P49356); experiment: Inhibition of Farnesyltransferase from Ras-CVLS or Ras-CVLL in Cos-7 monkey kidney cells; assay type: cell-based, Chlorocebus aethiops
[3] = molecular target: T1, Protein farnesyltransferase; experiment: In vitro inhibition of farnesyltransferase farnesylation of the H-ras oncogene; assay type: protein-complex assay
[4] = tested on: Mus musculus; experiment: In vivo antitumor efficacy after peroral dose of 25 mg/kg in mice expressed as duration for which compound was present above IC50; assay type: ADME, organism-based; parameters: dose 25 mg/kg, route oral; conditions: po
Procedure, shortened: (§1)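 Serum pharmacokinetics in nude mice or cynomolgus monkeys after oral (po) or iv dosing. Compounds were given as hydrochloride salts in 20% HPβCD unless otherwise noted. Other formulations were the hydrochloride salt in saline, the micronized free base in 20% HPβCD or corn oil (po) with saline for iv, or the hydrochloride salt in 0.4% methyl cellulose (po).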

[5] = Maximal plasma concentration in nude mice after 25 mg/kg oral dose; assay type: ADME, organism-based; parameters: dose 25 mg/kg, route oral; conditions: mouse; procedure, shortened: as §1
[6] = In vivo antitumor efficacy in nude mice 0-24 hr after peroral dose of 25 mg/kg expressed as Area under the curve; assay type: ADME, organism-based; parameters: time < 24 hr, dose 25 mg/kg, route oral; conditions: nude, mouse, po; procedure, shortened: as §1

Row | SMILES | IC50 [1] | IC50 [3] | IC50 [2] | further results
1 | O=C(Nc1cccnc1)N1CCN(C2c3ccc(Cl)cc3CCc3cccnc32)CC1 (stereo not given) | > 46 µM |  | 4.8 µM | 
2 | O=C(Nc1cccnc1)N1CCN([C@H]2c3ccc(Cl)cc3CCc3cccnc32)CC1 |  | 460 nM | 7.3 µM | 
3 | CC(C)(C(=O)N1CCN(C2c3ccc(Cl)cc3CCc3cccnc32)CC1)c1cccnc1 (stereo not given) |  |  | 6.1 µM | 
4 | CCCC[C@H]1CN(C2c3ccc(Cl)cc3CCc3cc(Br)cnc32)CCN1C(=O)CC1CCN(C(N)=O)CC1 (stereo not given in full) |  | 27 nM | 0.6 µM | 
5 | CN1CCCC(CC(=O)N2CCN(C3c4ccc(Cl)cc4CCc4cccnc43)CC2)C1 (stereo not given) |  | 1190 nM | 2.4 µM | 
6 | CC(=O)N1CCC(C(=O)N2CCN([C@H]3c4ccc(Cl)cc4CCc4cccnc43)CC2)CC1 |  | 1800 nM | 6.5 µM | 
7 | O=C(Oc1cccnc1)N1CCN([C@H]2c3ccc(Cl)cc3CCc3cccnc32)CC1 |  | 820 nM | 3.9 µM | 
8 | O=C(Cc1ccc[n+]([O-])c1)N1CCN(C2c3ccc(Cl)cc3CCc3ccc[n+]([O-])c32)CC1 (stereo not given) |  | 3800 nM | > 20 µM | 
9 | N[C@@H](CO)C(=O)N1CCC(CC(=O)N2CCN(C3c4ccc(Cl)cc4CCc4cc(Br)cnc43)CC2)CC1 (stereo not given in full) | > 33 µM | 104 nM | 1.05 µM | 
10 | O=C(Cc1cccnc1)N1CCN(C2c3ccc(Cl)cc3CCc3cc(Br)cnc32)CC1 (stereo not given) | > 10 µM | 170 nM | 0.85 µM | 
11 | COCC[C@H]1CN(C2c3ccc(Cl)cc3CCc3cc(Br)cnc32)CCN1C(=O)CC1CCN(C(N)=O)CC1 (stereo not given in full) |  | 92 nM | 1.7 µM | 
12 | COCC[C@H]1CN(C2c3ccc(Cl)cc3CCc3cc(Br)cnc32)CCN1C(=O)Cc1cc[n+]([O-])cc1 (stereo not given in full) |  | 34 nM | < 0.25 µM | Time above IC50 [4]: 7 h; Cmax [5]: 9 µM; AUC at 24 h [6]: 19900 ng·h/mL
13 | O=C(C(c1ccccc1)c1ccccc1)N1CCN(C2c3ccc(Cl)cc3CCc3cccnc32)CC1 (stereo not given) | > 50 µM |  |  | 
14 | CN1CCC(CC(=O)N2CCN([C@@H]3c4ccc(Cl)cc4CCc4cccnc43)CC2)CC1 |  | 1800 nM |  | 
15 | CN(C)c1ccc(CC(=O)N2CCN(C3c4ccc(Cl)cc4CCc4cccnc43)CC2)cc1 (stereo not given) | 42 µM |  |  | 
16 | O=C(/C=C/c1cccnc1)N1CCN(C2c3ccc(Cl)cc3CCc3cccnc32)CC1 (stereo not given) | > 50 µM | 2600 nM |  | 
17 | CC(C)(C(=O)N1CCN(C2c3ccc(Cl)cc3CCc3cccnc32)CC1)c1ccc[n+]([O-])c1 (stereo not given) |  | 1260 nM |  | 
18 | Clc1ccc2c(c1)CCc1cccnc1C2N1CCNCC1 (stereo not given) |  | 30300 nM |  | 
19 | CNC(=O)N1CCC(CC(=O)N2CCN(C3c4ccc(Cl)cc4CCc4cccnc43)CC2)CC1 (stereo not given) |  | 1050 nM |  | 
20 | O=C(CC1CCNCC1)N1CCN(C2c3ccc(Cl)cc3C=Cc3cc(Br)cnc32)CC1 (stereo not given) |  | 83 nM |  | 
21 | O=C(Cc1ccccn1)N1CCN(C2c3ccc(Cl)cc3CCc3cccnc32)CC1 (stereo not given) | > 46 µM |  |  | 
22 | CC(=O)N1CCC(CC(=O)N2CCN([C@H]3c4ccc(Cl)cc4CCc4cccnc43)CC2)CC1 |  | 1600 nM | 6.2 µM | 
23 | CN1CCC(CC(=O)N2CCN(C3c4ccc(Cl)cc4CCc4c(Cl)ccnc43)CC2)CC1 (stereo not given) |  | 450 nM | 5.7 µM | 
24 | O=C(Nc1ccc[n+]([O-])c1)N1CCN(C2c3ccc(Cl)cc3CCc3cc(Br)cnc32)CC1 (stereo not given) |  | 240 nM | 3.6 µM | 
25 | O=C(CN1C(=O)c2ccccc2C1=O)N1CCN(C2c3ccc(Cl)cc3CCc3cccnc32)CC1 (stereo not given) | > 40 µM |  |  | 
26 | O=C(Nc1cccnc1)N1CCN([C@@H]2c3ccc(Cl)cc3CCc3cccnc32)CC1 |  | 3200 nM |  | 

More lines, main results first:

Row | IC50 [1] | IC50 [3] | SMILES | IC50 [2] | further results
27 | > 40 µM |  | O=C(Nc1ccncc1)N1CCN(C2c3ccc(Cl)cc3CCc3cccnc32)CC1 (stereo not given) |  | 
28 | > 38 µM |  | CN1CCC(CC(=O)N2CCN([C@@H]3c4ccc(Cl)cc4CCc4cc(Br)cnc43)CC2)CC1 |  | 
29 | > 46 µM |  | O=C(Nc1ccccn1)N1CCN(C2c3ccc(Cl)cc3CCc3cccnc32)CC1 (stereo not given) | 1.3 µM | 
30 |  | 9800 nM | O=C(N1CCN(C2c3ccc(Cl)cc3CCc3cccnc32)CC1)n1ccnc1 (stereo not given) |  | 
31 |  | 7000 nM | COC(=O)N1CCCC(CC(=O)N2CCN(C3c4ccc(Cl)cc4CCc4cccnc43)CC2)C1 (stereo not given) |  | 
32 |  | 1750 nM | NC(=O)N1CCCC(CC(=O)N2CCN(C3c4ccc(Cl)cc4CCc4cccnc43)CC2)C1 (stereo not given) |  | 
33 |  | 660 nM | CN1CCCC(NC(=O)N2CCN(C3c4ccc(Cl)cc4CCc4cccnc43)CC2)C1 (stereo not given) |  | 
34 | > 38 µM |  | CN1CCC(CC(=O)N2CCN([C@H]3c4ccc(Cl)cc4CCc4cc(Br)cnc43)CC2)CC1 |  | 
35 | > 38 µM | 41 nM | CN1CCC(NC(=O)N2CCN(C3c4ccc(Cl)cc4CCc4cc(Br)cnc43)CC2)CC1 (stereo not given) | 0.53 µM | 
36 |  | 1250 nM | O=C(CC1CCNCC1)N1CCN(C2c3ccc(Cl)cc3CCc3cccnc32)CC1 (stereo not given) |  | 
37 |  | 1100 nM | O=C(CC1CCCNC1)N1CCN(C2c3ccc(Cl)cc3CCc3cccnc32)CC1 (stereo not given) |  | 
38 | > 43 µM | 1240 nM | CC(=O)C1CCC(C(=O)N2CCN(C3c4ccc(Cl)cc4CCc4cccnc43)CC2)CC1 (stereo not given) | 4.9 µM | 
39 |  | 310 nM | CN1CCC(OC(=O)N2CCN(C3c4ccc(Cl)cc4CCc4cc(Br)cnc43)CC2)CC1 (stereo not given) | > 5 µM | 
